Holding throughout (format): functional
For experiment [1], the system named is Rattus norvegicus. In words: Antihyperlipidemic activity in diet-induced hyperlipidemic rat model assessed as ratio of HDLC to serum total cholesterol level at 40 mg/kg, po administered once daily in morning through gastric intubation for 14 days measured after 4 hrs of last dose.
For experiment [2], the system named is Rattus norvegicus. The experiment is described as follows: Antihyperlipidemic activity in diet-induced hyperlipidemic rat model assessed as serum LDLC level at 40 mg/kg, po administered once daily in morning through gastric intubation for 14 days measured after 4 hrs of last dose. The method in brief:
(§1)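 Male Charles Foster albino rats (200–250 g) fed a hyperlipidemic diet. Compound suspended in 5% EtOH/saline, given by gastric intubation each morning for 14 days; controls got vehicle. Killed 4 h after the last dose, serum taken by cardiac puncture. TC by Abell method, TG by Gottfried–Rosenberg, HDL-C by kit. LDL-C and VLDL-C by Friedewald calculation. Atherogenic index = (TC−HDL-C)/HDL-C. Mean ± SEM, n=6, t-test.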

In experiment [3] the test system is Rattus norvegicus. In words: Antihyperlipidemic activity in diet-induced hyperlipidemic rat model assessed as serum VLDLC level at 40 mg/kg, po administered once daily in morning through gastric intubation for 14 days measured after 4 hrs of last dose. An outline of the steps: as §1
In experiment [4] the test system is Rattus norvegicus. In words: Antihyperlipidemic activity in diet-induced hyperlipidemic rat model assessed as serum triglyceride level at 40 mg/kg, po administered once daily in morning through gastric intubation for 14 days measured after 4 hrs of last dose. The method in brief:
as §1

In experiment [5] the test system is Rattus norvegicus. The experiment is described as follows: Antihyperlipidemic activity in diet-induced hyperlipidemic rat model assessed as serum total cholesterol level at 40 mg/kg, po administered once daily in morning through gastric intubation for 14 days measured after 4 hrs of last dose. The method in brief: as §1
The test system of experiment [6] is Rattus norvegicus. The experiment is described as follows: Antihyperlipidemic activity in diet-induced hyperlipidemic rat model assessed as serum HDLC level at 40 mg/kg, po administered once daily in morning through gastric intubation for 14 days measured after 4 hrs of last dose. An outline of the steps:
as §1

For experiment [7], the system named is Rattus norvegicus. In words: Antihyperlipidemic activity in Triton-induced hyperlipidemic rat model assessed as serum total lipid level at 75 mg/kg, po administered for 2 days through gastric intubation immediately and 20 hrs after triton challenge measured after 4 hrs of last dose. The method in brief: (§2)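 Male Charles Foster albino rats (200–250 g), fasted 24 h, given Triton 400 mg/kg ip in saline. Compound given orally by gastric intubation right after Triton and again 20 h later. Killed by decapitation 4 h after the second dose. Serum separated and stored at −20°. Total cholesterol by Abell method, triglycerides by Gottfried–Rosenberg, total lipid by Frings–Dunn. Mean ± SEM, n=6, Student's t-test versus control.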

Experiment [8] relates to Rattus norvegicus. In words: Antihyperlipidemic activity in Triton-induced hyperlipidemic rat model assessed as serum total cholesterol level at 75 mg/kg, po administered for 2 days through gastric intubation immediately and 20 hrs after triton challenge measured after 4 hrs of last dose. An outline of the steps: as §2
Experiment [9] concerns Rattus norvegicus. In words: Antihyperlipidemic activity in diet-induced hyperlipidemic rat model assessed as atherogenic index at 40 mg/kg, po administered once daily in morning through gastric intubation for 14 days measured after 4 hrs of last dose. The method in brief:
as §1

For experiment [10], the system named is Rattus norvegicus. In words: Antihyperlipidemic activity in Triton-induced hyperlipidemic rat model assessed as serum triglyceride level at 75 mg/kg, po administered for 2 days through gastric intubation immediately and 20 hrs after triton challenge measured after 4 hrs of last dose. An outline of the steps: as §2

Each structure is given as a SMILES string.

In the case of `COc1cc(O)cc2c1C(=O)C(O)(Cc1ccc(O)cc1)O2` (stereo unspecified) [CARPUSIN], the Ratio in the experiment with Rattus norvegicus [1] was 0.09. Besides, the Activity was 292.8 mg/dL in the experiment on Rattus norvegicus [2]; 41.1 mg/dL in the experiment with Rattus norvegicus [3]; 190 mg/dL with Rattus norvegicus [4]; 350.6 mg/dL in the experiment with Rattus norvegicus [5]; 32 mg/dL in the experiment with Rattus norvegicus [6].

For `O=C1C[C@@H](c2ccc(O)cc2)Oc2cc(O)ccc21` [LIQUIRTIGENIN], the Activity in the experiment on Rattus norvegicus [7] was determined as 837.3 mg%; in the experiment with Rattus norvegicus [8] it was 406.7 mg%; with Rattus norvegicus [2], 245.7 mg/dL; in the experiment with Rattus norvegicus [3], 39.6 mg/dL; in the experiment on Rattus norvegicus [4], 198.1 mg/dL; in the experiment on Rattus norvegicus [10], 572.9 mg%. Further, the values for the Activity with Rattus norvegicus [5] and in the experiment with Rattus norvegicus [6] were 323.2 mg/dL and 38.01 mg/dL, respectively. The AI in the experiment with Rattus norvegicus [9] is 7.5. In the experiment on Rattus norvegicus [1], the Ratio is on record as 0.11.

The values above are taken from ChEMBL document CHEMBL1148174, “Antihyperlipidemic effect of flavonoids from Pterocarpus marsupium” (1993).
